# From publication PMC5222895 (Drugs & Aging, 2016)
# Assays:
# Assay type in all cases: in vivo, human
# [1] = test system: subjects with type 1 diabetes mellitus; assay: Safety assessments
# How it was run: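 Monitored from dosing to follow-up 7–21 days after second dose: adverse events, injection-site local tolerability, hypoglycaemic episodes, laboratory safety, physical exam, vital signs, ECG. Hypoglycaemia confirmed if severe (ADA, third-party assistance) or plasma glucose <3.1 mmol/L. Summarised descriptively for subjects receiving at least one dose.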
# [2] = test system: subjects with type 1 diabetes mellitus; assay: Euglycaemic glucose clamp; conditions: single s.c. 0.2 U/kg
# How it was run: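 Single 0.2 U/kg s.c. dose into the lower abdominal wall in randomised two-visit crossover (3–12 day washout), elderly (≥65 y) and younger (18–35 y) T1DM subjects, morning after overnight fast. Euglycaemic clamp, BG target 5.5 mmol/L, up to 12 h. GIR logged every minute. Partial and total AUCGIR taken from raw profiles. Least square means; age-group ratios with 95% CI.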
# [3] = Free serum insulin aspart pharmacokinetics after single subcutaneous dosing; conditions: single s.c. 0.2 U/kg
# How it was run: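 Same crossover dosing (0.2 U/kg s.c., fasted). Blood sampled before dosing, every 2 min to 20 min, every 5 min to 80 min, every 10 min to 2 h, every 15 min to 3 h, then 3.5–12 h. Free (PEG-precipitated) serum insulin aspart measured by validated specific ELISA, LLOQ 10 pmol/L. Pre-LLOQ concentrations imputed by compartmental modelling for initial AUC portion.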
# [4] = elderly and younger adults with T1DM, single s.c. 0.2 U/kg
# [5] = elderly (≥65 years) T1DM, least square mean, n = 30
substance,measurement,setting,value
insulin aspart,Injection-site reactions,[1]; during the trial,no injection-site reactions
same,Adverse events of moderate intensity,[1]; [4],eight
same,Serious adverse events,[1]; [4],no serious adverse events
same,Tolerability,[1]; [4],well-tolerated
same,Confirmed hypoglycaemic episodes,"[1]; severe (ADA) or plasma glucose <3.1 mmol/L, during the trial",No confirmed hypoglycaemic episodes
same,"GIRmax, ratio of elderly/younger adults [95% CI]","[2]; age group ratio, T1DM",0.78 [0.60–1.01]
same,"AUCGIR,0-t, ratio of elderly/younger adults [95% CI]","[2]; age group ratio, T1DM, primary endpoint for faster aspart",0.85 [0.67–1.07]
same,"AUCGIR,0-t (total glucose-lowering effect)","[2]; elderly T1DM, clamp up to 12 h, least square mean, n = 22",1012.5 mg/kg
same,"AUCIAsp,0-t, ratio of elderly/younger adults [95% CI]","[3]; age group ratio, T1DM",1.32 [1.09–1.59]
same,"C max, ratio of elderly/younger adults [95% CI]","[3]; age group ratio, T1DM",1.20 [0.96–1.50]
same,t Early 50% Cmax,[3]; [5],28.0 min
same,t max,[3]; [5],1.07 h
same,C max (maximum insulin aspart concentration),"[3]; elderly T1DM, least square mean, n = 30",0.3676 nM
